# Compound activity from PubChem.
# In the library only some 4.6% were active in any assay of this set; here they are far more common.
# OX1R antag-1 = antagonists of human orexin 1 receptor (OX1R). inhibition, % at 6.6 µM. OX1R-expressing cells, FRET antagonist read-out. 1.8% of 330,000 active; in the data active = inhibition mostly above about 38%, no sharp cut-off; inactive = mostly below about 40%;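 note: 0% = agonist challenge alone and 100% = reference antagonist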
# Target sequence (O43613 whole entry, looked up): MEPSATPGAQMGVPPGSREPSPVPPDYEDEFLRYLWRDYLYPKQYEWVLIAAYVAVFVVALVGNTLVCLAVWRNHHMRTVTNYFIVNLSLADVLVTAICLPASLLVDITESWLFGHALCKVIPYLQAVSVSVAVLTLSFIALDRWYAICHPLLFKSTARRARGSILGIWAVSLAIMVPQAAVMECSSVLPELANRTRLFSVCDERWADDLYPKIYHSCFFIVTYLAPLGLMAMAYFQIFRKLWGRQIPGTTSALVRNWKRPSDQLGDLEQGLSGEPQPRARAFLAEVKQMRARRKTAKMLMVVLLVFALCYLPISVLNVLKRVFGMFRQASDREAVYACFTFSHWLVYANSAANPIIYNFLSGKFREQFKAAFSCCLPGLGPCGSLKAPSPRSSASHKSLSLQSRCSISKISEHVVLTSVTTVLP
# CHO parental Ca = counter-screen for OX1R antagonists: effect in parental CHO cells. parental CHO-K1, ATP-induced calcium, Fluo-8 fluorescence. inhibition, % at 5.6 µM. 0.63% of 330,000 active;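 active = inhibition above that plate's mean sample inhibition plus 3 SD, cut at about 26% in these data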;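 note: 0% = ATP-challenged DMSO wells and 100% = DMSO wells without ATP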
#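 Material: Parental CHO cells | Reagent: ATP | Compound dosing: Single nominal dose of 5.6 µM per compound | Detection: Intracellular calcium via Fluo-8 no-wash fluorescent dye | Read-out: % inhibition of ATP-induced calcium mobilization | Benchmarks: Low control ATP plus DMSO, high control DMSO only | Replicates: Singlicate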
# TAAR1 agonist = agonists of human TAAR1 | activation, % at 3 µM | 0.99% of 360,000 active | AID 624467 | Q96RJ0 | CHO RD-HGA16 TAAR1, Fluo-8 calcium fluorescence; vehicle wells 0%, saturating PEA agonist 100%;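 active = activation above the mean activation of all test compounds in the run plus 3 SD, cut at about 38% in these data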
#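 Repeats: no replicates (n 1) | Material: CHO-derived RD-HGA16 cells with stable Gα16 and human TAAR1 | Technique: Kinetic Fluo-8 calcium fluorescence | Schedule: 17-24 h seeding, 75 min 37 °C dye, 30 min RT | Evaluation: % activation from peak over basal fluorescence ratio, DMSO-to-PEA scaled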
# OX1R antag-2 = antagonists of human orexin 1 receptor; CHO/OX1R cells, Fluo-8 calcium fluorescence, orexin A; inhibition, % at 5 µM; 0.43% of 330,000 active; AID 434989;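 active = inhibition above its plate's threshold, mean inhibition of all tested compounds on the plate plus 3 SD, cut at about 37% in these data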;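 note: 0% = orexin A challenge wells and 100% = SB-334867-A antagonist wells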
# TAAR1 antag = human TAAR1 antagonism; AID 624466; CHO RD-HGA16 TAAR1, Fluo-8 calcium fluorescence, antagonist; inhibition, % at 3 µM; 1.5% of 360,000 active;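 active = inhibition above a per-plate cutoff, the mean inhibition of test compounds on that plate plus 3 SD, cut at about 49% in these data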;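 note: 0% = DMSO plus EC80 beta-PEA response and 100% = DMSO alone without agonist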
#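 Test system: hTAAR1-expressing CHO RD-HGA16 cells, Gα16-coupled; Probe or stimulus: EC80 β-phenethylamine stimulus; Compound dosing: single nominal final test compound concentration of 3 µM; Timing: 140 s kinetic read after compound, 140 s after agonist; Signal: Fluo-8 calcium-sensitive fluorescence; Measure: % inhibition of agonist calcium response; Controls: DMSO and EC80 PEA controls.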
# GPR7 antag = blocks human GPR7 receptor signaling; inhibition, % at 4.4 µM; AID 1861; GPR7-expressing cells, fluorescence antagonist assay; 1.1% of 290,000 active; P48145; in the data active = inhibition above about 16%, passing the limit was not always enough;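 note: cells stimulated with the agonist NPW; 0% = agonist with vehicle and 100% = vehicle without agonist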
# OX1R HTRF confirm = confirmation of human orexin 1 receptor antagonists, HTRF format; shares compounds with OX1R antag-1; OX1R-expressing cells, HTRF antagonist assay; inhibition, % at 6.6 µM; 49% of 1,800 active; in the data active = inhibition above about 55%;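 note: CHO cells expressing OX1R stimulated with orexin A at about EC80; 0% = agonist challenge alone and 100% = reference antagonist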
# CHO-K1 HTRF cnt = counter-screen: parental CHO-K1 HTRF response | shares compounds with OX1R antag-1 | parental CHO-K1 cells, HTRF counterscreen | inhibition, % at 6.6 µM | 48% of 1,800 active; in the data active = inhibition above about 17%;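 note: 0% = agonist challenge with vehicle and 100% = vehicle alone without agonist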
# The depositor's hits bear a star; . = no result shown.
SMILES,OX1R antag-1,CHO parental Ca,TAAR1 agonist,OX1R antag-2,TAAR1 antag,GPR7 antag,OX1R HTRF confirm,CHO-K1 HTRF cnt
CCCCOc1ccc(C2CCC(C(C)=O)C(C)C2)cc1 (stereo not given),12,-6,5,-8,-12,-1,.,.
Cc1ccc(NC(=O)CCN2C(=O)NC3(CCCC3)C2=O)cc1,.,.,0,.,-11,.,.,.
COc1ccc2cc(CCNC(=O)c3c(-c4ccccc4Cl)noc3C)c(=O)[nH]c2c1,20,-11,3,-30,9,5,.,.
CN(CC(=O)Nc1cccc(F)c1)C(=O)c1cc(S(=O)(=O)N2CCN(c3ccccc3)CC2)ccc1Cl,7,-5,8,14,45,.,.,.
O=C(c1ccc(NS(=O)(=O)c2ccc(F)cc2)cc1)N1CCCCCC1,11,-11,2,14,-20,.,.,.
CN1[C@@H](COCc2ccccc2)C=CS1(=O)=O,.,.,1,.,-16,.,.,.
COCCNCCCOc1ccc(C(C)(C)c2ccccc2)cc1,21,-13,24,-12,-21,-5,.,.
Cc1cc(/C=N/n2c(COc3ccccc3)nc3ccccc3c2=O)c(O)c([N+](=O)[O-])c1,92*,-18,0,-18,41,-6,37,12
O=S(=O)(Nc1c(O)ccc2ccccc12)c1cccc2ccccc12,80*,-5,.,19,.,.,78*,0
CC1CCN(CCNC(=O)CN(C)S(=O)(=O)c2cccc3nsnc23)CC1,149*,14,0,-8,-16,-2,22,29*
C=CCNC(=O)c1ccc2c(c1)S(=O)(=O)c1ccccc1C2=O,126*,-12,5,-23,2,.,58*,58*
CCN1CCN(C(=O)c2cc3cc4cc(OC)ccc4nc3s2)CC1,110*,-9,3,-16,-3,3,11,0
Cc1ccc([C@H]2C[C@H](n3cc(C4CC4)nn3)[C@@H](O)CN2Cc2cccs2)cc1,.,.,10,.,-27,.,.,.
CCN1CCN(Cc2ccc(NC(=O)c3cc(NC(=O)c4ccno4)cc(OC)c3)cc2C(F)(F)F)CC1,15,-6,7,-17,14,.,.,.
CCN(CC)c1ccc(NC(=O)c2cc3ccccc3o2)c(C)c1,80*,-1,26,2,23,-14,59*,9
C/C(=N\Nc1ccc(S(N)(=O)=O)cc1[N+](=O)[O-])c1ccccc1O,22,-13,5,-1,-15,-7,.,.
OCCCN=c1cc(-c2ccccc2)oc2ccc(Cl)cc12,96*,-18,2,-24,-8,-5,36,61*
O=C(NCCO)c1ccc2nc(-c3ccco3)c(-c3ccco3)nc2c1,109*,-3,3,-7,10,-9,38,58*
Cc1nc2[nH]onc2c2nccc(=O)c12,121*,-4,2,-21,8,-7,32,38*
CCC(=O)Nc1ccc2oc(-c3ccccc3Br)nc2c1,84*,5,26,23,2,6,51,0
COC(=O)c1ccc2[nH]c3cccc(/C(=C/c4ccccc4)c4ccccc4)c3c2c1,17,-9,11,-13,-9,-18,.,.
CCN(CC)S(=O)(=O)c1cccc(C(=O)OCC(=O)NCc2ccccc2OC)c1,19,-15,9,-21,34,.,.,.
COc1cc(CNCCSc2nnnn2C)cc(Br)c1OCc1ccccc1F,95*,-12,7,-17,3,7,16,9
CCN1CCN(S(=O)(=O)c2cccc3nsnc23)CC1,40,-2,13,-12,-24,-8,.,.
O=C(Nc1ccccc1)[C@@H]1CC=C[C@@H]2CCN(Cc3ccccc3)C(=O)[C@@H]21,83*,-14,10,28,4,.,86*,4
SMILES,OX1R antag-1,CHO parental Ca,TAAR1 agonist,OX1R antag-2,TAAR1 antag,GPR7 antag,OX1R HTRF confirm,CHO-K1 HTRF cnt
COc1cc2sc3ccc(-c4ccc(N(C)C)nc4)cc3c(=O)c2cc1OC,80*,-18,4,-6,-14,.,65*,17
O=C(COC(=O)c1nn(-c2ccccc2C(F)(F)F)cc1O)c1ccc(OC(F)F)cc1,11,16,1,-2,-17,.,.,.
CCN(c1ccccc1)S(=O)(=O)c1ccc(OC)c(NC(=O)C2CCC2)c1,2,-16,0,-9,-17,.,.,.
Clc1ccc(-c2noc(CN3CCCC3)n2)cc1,10,-17,18,-18,0,-3,.,.
O=S(=O)(c1cccc(-c2n[nH]c(=S)o2)c1)N1CCOCC1,12,-9,0,-9,-11,-10,.,.
COc1cc(-c2cc(O)c(-c3ccc4ccccc4n3)c(=O)[nH]2)cc(OC)c1OC,.,.,10,.,21,.,.,.
COc1cccc(C2/C(=C(/O)c3ccc4c(c3)CC(C)O4)C(=O)C(=O)N2CC2CCCO2)c1 (stereo not given),.,.,.,.,.,2,.,.
O=C(N/N=C/c1ccc2cccc(OCc3ccccc3)c2n1)c1ccc(Cl)cc1,79*,-15,10,-2,19,-11,37,-2
COc1ccccc1-c1c(C)nn2c(N3CCN(c4ccccc4OC)CC3)cc(C)nc12,6,-9,-1,-16,-1,-11,.,.
CCOCC(=O)N1CCN(c2ccc([N+](=O)[O-])cc2)CC1,83*,12,-2,-21,32,10,33,29*
CCOc1ccc(Br)cc1S(=O)(=O)NCC(c1ccc(OC)cc1)N1CCOCC1 (stereo not given),.,.,18,.,3,.,.,.
CC1CCc2nc(NC(=O)CSc3nc4ccccc4o3)sc2C1 (stereo not given),89*,4,3,-27,28,-3,31,10
O=C(Nc1ccc(F)cc1F)C1CCCN1S(=O)(=O)c1cccc2nsnc12 (stereo not given),77*,-7,0,4,-5,-12,59*,27*
O=[N+]([O-])c1ccc(Sc2cc[n+]([O-])c3ccccc23)c([N+](=O)[O-])c1,98*,5,3,2,-27,-18,55*,78*
Nc1ccc2oc(-c3cccc4ccccc34)nc2c1,82*,-5,21,-4,3,29,68*,1
COc1ccc(Br)cc1[C@H]1[C@H]2C=CC[C@@H](C)[C@@H]2C(=O)N1Cc1ccccc1,.,.,16,.,-6,.,.,.
COc1ccc(Nc2nc3ccccc3nc2-n2nc(C)cc2C)cc1,4,-15,7,-10,-15,-1,.,.
